Source: PubChem BioAssay
Shown are actives, neighbours in structure and some others; about 3.9% of the full set was active somewhere.
Jurkat tox 60K: reduces viability or proliferation of Jurkat cells. Jurkat E6.1 viability, ATP luminescence, 48 h. inhibition, % at 4 µM. actives 1.2% (n = 56,000). AID 463;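 active = inhibition above the mean inhibition of all tested compounds plus 3 SD, cut at about 28% in these data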
SF1 activator: SF-1 (human) activation; CHO-K1 Gal4-SF-1 LBD luciferase reporter; % increase over DMSO SF-1-specific signal; AID 522; activation, % at 10 µM; actives 1.9% (n = 65,000);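 active = activation above the mean activation of all tested compounds plus 3 SD, cut at about 50% in these data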
Target sequence (Q13285 whole entry, looked up, the tested form may be a part): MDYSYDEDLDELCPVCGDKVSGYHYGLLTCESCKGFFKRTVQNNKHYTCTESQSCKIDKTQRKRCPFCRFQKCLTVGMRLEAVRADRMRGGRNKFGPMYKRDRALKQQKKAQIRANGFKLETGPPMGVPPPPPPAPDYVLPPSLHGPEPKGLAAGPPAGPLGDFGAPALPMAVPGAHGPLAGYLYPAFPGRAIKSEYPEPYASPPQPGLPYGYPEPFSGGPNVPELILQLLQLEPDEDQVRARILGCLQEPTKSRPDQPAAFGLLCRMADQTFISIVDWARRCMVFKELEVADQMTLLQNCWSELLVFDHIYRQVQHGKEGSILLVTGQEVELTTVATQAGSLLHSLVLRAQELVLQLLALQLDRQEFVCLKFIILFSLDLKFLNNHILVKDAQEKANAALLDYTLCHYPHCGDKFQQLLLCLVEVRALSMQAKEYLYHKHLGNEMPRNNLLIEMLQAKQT
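Compound – one dose, 10 µM compound, 1% DMSO · Test system – transient Gal4-SF-1 LBD reporter, CHO-K1 · Input – 4,000 cells in each well · Read-out basis – percent activation relative to DMSO median and mock-transfected background · Replicates – single measurement per compound · Technique – steady-glow luciferase luminescence, read after 15 min reagent incubation · Timing – 20 h compound treatment, 37 °C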
RORa activator: RORA (human) activation. CHO-K1 Gal4-RORA LBD luciferase reporter, luminescence; percent increase over mock-subtracted basal signal. activation, % at 10 µM. actives 1.5% (n = 65,000). AID 560;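 active = activation above the mean of all tested compounds plus 3 SD, cut at about 49% in these data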;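 note: 0% = DMSO-treated RORA cells and 100% = added signal equal to DMSO minus mock-transfected cells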
HEK293 NFkB inh: inhibitors of the PMA/ionomycin-induced NF-kB reporter in HEK293 cells | HEK-293 NF-kB luciferase reporter, luminescence | inhibition, % at 3 µM | actives 0.21% (n = 62,000) | AID 465;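 active = inhibition above the mean of all tested compounds plus 3 SD, cut at about 40% in these data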;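 note: 0% = stimulated DMSO wells and 100% = 10 µM reference inhibitor 5653914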
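System – HEK-293 cells with stable firefly luciferase reporter driven by four HIV NF-kB elements · Doses – one dose, 3 µM · Schedule – 1 h compound pre-incubation, 16 h PMA/ionomycin at 37 °C · Technique – luminescence from luciferase substrate reagent · Measure – percent inhibition normalized per plate to DMSO and reference-inhibitor controls · Replicates – tested once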
An asterisk follows results filed as active; · = not tested or not shown.

SMILES	Jurkat tox 60K	SF1 activator	RORa activator	HEK293 NFkB inh
CCOC(=O)c1cnc2cc3c(cn2c1=O)CCCC3	0	86*	27	-6
O=C(CSc1nc2cc(Cl)ccc2o1)N1CCOCC1	4	12	12	18
O=C(CSc1ncn(-c2ccccc2)n1)Nc1ccc(Br)cn1	·	-4	-15	19
CCc1ccc(NC(=O)c2cc(C(C)C)on2)cc1	1	11	62*	-48
COc1cccc2cc(C(=O)N3CCc4ccccc4C3)c(=O)oc12	0	22	46	7
CCN(CC)S(=O)(=O)c1cc(Br)c(C)cc1OC	0	-27	-1	13
COc1ccc(CCNc2c(C)c(C)nc3ncnn23)cc1	92*	-81	-78	46*
CN(C)S(=O)(=O)c1cccc(C(=O)Nc2ccc(Cl)cn2)c1	13	65*	18	-9
Cc1ccc(NC(=O)c2ccccc2F)nc1	2	-4	21	-29
FC(F)C(F)(F)C(F)(F)C(F)(F)c1cc(-c2ccccc2)n[nH]1	-4	-9	13	18
COC(=O)C1=C(C)N(c2ccc(Cl)c(Cl)c2)C(=O)C1	64*	-8	-22	10
O=C(NCc1cccnc1)c1c[nH]c2cc3c(cc2c1=O)OCCO3	94*	47	25	8
Fc1ccc2nc3[nH]c4ccccc4c3nc2c1	11	90*	39	-27
CCOc1ccc(-c2noc(-c3cccnc3)n2)cc1OC	-4	14	57*	-9
CC#CCCCC(=O)Nc1cccc(C(=O)O)c1	1	9	56*	4
CSc1nc2ccc3nc(NC(=O)c4cccs4)sc3c2s1	-3	64*	39	-69
O=C(c1ccco1)N1CCN(C2CCCC2)CC1	5	15	18	14
Cc1ccc(NC(=O)c2c(O)c3ccccc3n(C)c2=O)nc1	·	44	18	2
O=C(CCS(=O)(=O)c1ccccc1)Nc1nc2c(s1)COc1ccccc1-2	-6	-16	2	9
CCOc1c(Br)cc(C2NS(=O)(=O)N=C3CCCCCN32)cc1OC (stereo unspecified)	1	6	-12	8
CCOC(=O)c1cc2sccc2n1CC(=O)c1ccc2c(c1)OCCO2	-1	-2	-19	24
CC(C)C(=O)NC(c1ccco1)c1ccc2cccnc2c1O (stereo unspecified)	90*	-10	-16	20
O=c1c2c3c(sc2nc2sc(C4CC4)nn12)CCCC3	8	37	54*	-19
Cc1ccc2c(c1)[nH]c1c(N3CCN(Cc4ccccc4)CC3)ncnc12	34*	-50	-23	10
Cc1cc(C)n(-c2nnc(C)n2/N=C/c2ccco2)n1	·	8	-8	·
SMILES	Jurkat tox 60K	SF1 activator	RORa activator	HEK293 NFkB inh
Cc1ccc(C)c(-n2nnnc2Sc2nnnn2-c2ccccc2)c1	30*	-30	-46	16
COc1cc(NS(=O)(=O)c2ccc(OC)c(C)c2C)c(OC)cc1Cl	79*	32	38	27
Cc1sc2nc(C(C)Nc3ccccc3N3CCOCC3)[nH]c(=O)c2c1C (stereo unspecified)	6	2	-16	11
CN1CCN(C(c2cccc(C(F)(F)F)c2)c2nnnn2Cc2ccccc2)CC1 (stereo unspecified)	-6	32	-4	7
Oc1ccc(CNc2ccccc2F)c2cccnc12	3	0	-20	6
N#CC1=C(c2ccccc2)N=P(N2CCOCC2)(N2CCOCC2)N=C1N1CCOCC1	·	0	15	11
Cc1ccc2[nH]c(-c3ccccc3)cc(=O)c2c1	98*	-14	-15	18
O=C(O)c1ccc2oc(SCC(=O)N3CCCCC3)nc2c1	0	54*	29	-32
CN=Cc1cc(-c2ccccc2)sc1O	-6	56*	27	-27
CCOCCOC(=O)c1[nH]c2c(c1C)C(=O)CC(c1ccc(N(C)C)cc1)C2 (stereo unspecified)	1	24	6	10
COc1ccccc1Nc1nc2ccccc2[nH]1	0	66*	6	-16
Cc1ccc(N2C(=O)c3n[nH]c(C)c3C2c2ccco2)cc1 (stereo unspecified)	2	41	67*	6
O=c1cc(Nc2ccc3c(c2)OCCO3)[nH]c(=O)n1C1CCCCC1	59*	29	48	23
